In ChEMBL document CHEMBL1155323, “Synthesis, characterization and antibacterial activity of 2-[1-(5-chloro-2-methoxy-phenyl)-5-methyl-1H-pyrazol-4-yl]-5-(substituted-phenyl)-[1,3,4]oxadiazoles” (Eur J Med Chem, 2009):
Values after ≈ are worked out from the molar mass of the structure shown.

Tests used:
[1] = tested on: Staphylococcus aureus; test: Antibacterial activity against Staphylococcus aureus ATCC 6538P at 100 ug/ml after 24 hrs by agar cup plate method; format: functional; details: read-out: IZ
In short: (§1)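 Agar well (bore) diffusion on inoculated nutrient agar with recultured organisms. Test samples prepared in 20% water in DMSO at 100 µg/mL and placed in bores. Plates incubated at 37 °C for 24 h, then the inhibition zone around each bore measured. Controls: inoculum only, and DMSO only.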

[2] = tested on: Bacillus subtilis; test: Antibacterial activity against Bacillus subtilis ATCC 6633 at 100 ug/ml after 24 hrs by agar cup plate method; format: functional; details: ATCC 6633, 24 h, read-out: IZ; in short: as §1
[3] = tested on: Staphylococcus aureus; test: Antibacterial activity against Staphylococcus aureus ATCC 6538P after 24 hrs by microtitration method; format: functional
In short: (§2)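 Strains grown in Luria broth (1% tryptone, 0.5% yeast extract, 0.5% NaCl), pH 7.2, at 37 °C for 24 h. Mid-log cells read at 540 nm and diluted to OD 0.004 (5×10^5 CFU/mL), then dispensed into microplate wells. Graded concentrations (0.2–500 µg/mL) in 20% water in DMSO added; incubated 37 °C, 24 h.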

[4] = tested on: Klebsiella pneumoniae; test: Antibacterial activity against Klebsiella pneumoniae ATCC 11298 at 100 ug/ml after 24 hrs by agar cup plate method; format: functional; details: ATCC 11298, 24 h, read-out: IZ; in short: as §1
[5] = tested on: Escherichia coli; test: Antibacterial activity against Escherichia coli ATCC 8739 at 100 ug/ml after 24 hrs by agar cup plate method; format: functional; details: ATCC 8739, 24 h, read-out: IZ; in short: as §1
[6] = Octanol-water partition coefficient, log P by shake flask method; format: physicochemical
[7] = tested on: Klebsiella pneumoniae; test: Antibacterial activity against Klebsiella pneumoniae ATCC 11298 after 24 hrs by microtitration method; format: functional; details: ATCC 11298, 24 h; in short: as §2
[8] = tested on: Escherichia coli; test: Antibacterial activity against Escherichia coli ATCC 8739 after 24 hrs by microtitration method; format: functional; details: ATCC 8739, 24 h; in short: as §2
[9] = tested on: Bacillus subtilis; test: Antibacterial activity against Bacillus subtilis ATCC 6633 after 24 hrs by microtitration method; format: functional; details: ATCC 6633, 24 h; in short: as §2

SMILES	MIC [3] [µg/mL]	logP [6]	MIC [7] [µg/mL]	MIC [8] [µg/mL]	MIC [9] [µg/mL]	zone of inhibition at 100 µg/mL [1] [mm]	zone of inhibition at 100 µg/mL [2] [mm]	zone of inhibition at 100 µg/mL [4] [mm]	zone of inhibition at 100 µg/mL [5] [mm]
COc1ccc(Cl)cc1-n1ncc(-c2nnc(-c3ccc(Cl)cc3)o2)c1C	30.6 (≈ 76.3 µM)	4.51	41 (≈ 102 µM)	40 (≈ 99.7 µM)	39.6 (≈ 98.7 µM)	18	15	13	14
COc1ccc(Cl)cc1-n1ncc(-c2nnc(-c3ccc(Cl)c(Cl)c3)o2)c1C	29.8 (≈ 68.4 µM)	5.57	39.6 (≈ 90.9 µM)	21.5 (≈ 49.3 µM)	30 (≈ 68.9 µM)	20	19	15	27
COc1ccc(Cl)cc1-n1ncc(-c2nnc(-c3ccc(C)c([N+](=O)[O-])c3)o2)c1C	40.6 (≈ 95.3 µM)	6.42	42 (≈ 98.6 µM)	30.8 (≈ 72.3 µM)	39.6 (≈ 93 µM)	14	15	12	17
COc1ccc(Cl)cc1-n1ncc(-c2nnc(-c3cc(Cl)cc(Cl)c3)o2)c1C	41 (≈ 94.1 µM)	5.61	29.6 (≈ 67.9 µM)	22.4 (≈ 51.4 µM)	31.8 (≈ 73 µM)	13	15	21	25
COc1ccc(Cl)cc1-n1ncc(-c2nnc(-c3ccc(Br)cc3)o2)c1C	30 (≈ 67.3 µM)	4.88	41.6 (≈ 93.3 µM)	39.8 (≈ 89.3 µM)	40.6 (≈ 91.1 µM)	19	14	13	15
CC1(C)S[C@@H]2[C@H](NC(=O)[C@H](N)c3ccccc3)C(=O)N2[C@H]1C(=O)O [AMPICILLIN]	3.36 (≈ 9.62 µM)	–	4 (≈ 11.4 µM)	3.88 (≈ 11.1 µM)	3.28 (≈ 9.39 µM)	31	32	30	30

More lines, main results first:

MIC [3] [µg/mL]	logP [6]	MIC [7] [µg/mL]	MIC [8] [µg/mL]	MIC [9] [µg/mL]	SMILES	zone of inhibition at 100 µg/mL [1] [mm]	zone of inhibition at 100 µg/mL [2] [mm]	zone of inhibition at 100 µg/mL [4] [mm]	zone of inhibition at 100 µg/mL [5] [mm]
29.8 (≈ 77.4 µM)	4.26	30 (≈ 78 µM)	29.6 (≈ 76.9 µM)	22.4 (≈ 58.2 µM)	COc1ccc(Cl)cc1-n1ncc(-c2nnc(-c3ccc(F)cc3)o2)c1C	20	25	19	21
39.8 (≈ 86.6 µM)	5.2	40 (≈ 87 µM)	30.8 (≈ 67 µM)	39.8 (≈ 86.6 µM)	COc1ccc(Cl)cc1-n1ncc(-c2nnc(-c3ccc(Br)c(C)c3)o2)c1C	15	15	14	17
39.8 (≈ 109 µM)	4.32	40.6 (≈ 111 µM)	40.6 (≈ 111 µM)	29.8 (≈ 81.2 µM)	COc1ccc(Cl)cc1-n1ncc(-c2nnc(-c3ccccc3)o2)c1C	15	20	14	14
21.5 (≈ 55.9 µM)	4.28	29.8 (≈ 77.4 µM)	30.6 (≈ 79.5 µM)	30 (≈ 78 µM)	COc1ccc(Cl)cc1-n1ncc(-c2nnc(-c3cccc(F)c3)o2)c1C	27	19	20	18
29.8 (≈ 64.8 µM)	5.19	39 (≈ 84.8 µM)	40.6 (≈ 88.3 µM)	39.6 (≈ 86.1 µM)	COc1ccc(Cl)cc1-n1ncc(-c2nnc(-c3ccc(C)c(Br)c3)o2)c1C	20	15	15	14
